Assay results as given in article PMC11771645 (Journal of Clinical Pharmacology, 2024).
“Also recorded” adds a separate entry of the source. Like-named read-outs stand apart in the source and are kept apart here.

Key:
[1] = Phase 2 Friedreich's ataxia study, observed PK; assay type: in vivo; details: human, plasma, oral, geometric mean; for AUC: AUC0‐8 h
Method in brief: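 Phase 2 study in patients with Friedreich's ataxia, with repeated oral dosing of the test compound at 200 mg or 400 mg TID. Observed plasma Cmax and AUC0-8 h were summarised as geometric means on Day 1 and Day 91. These observed data served to verify the PBPK model, with simulated exposures judged accurate if within 1.5-fold of observed.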

[2] = Food-effect study; assay type: in vivo, human
[3] = tested on: CYP3A4; test: In vitro CYP3A4 induction; assay type: in vitro ADME, human
[4] = tested on: CYP1A2; test: In vitro CYP1A2 induction; assay type: in vitro ADME, human
[5] = biological target: CYP3A4 (Homo sapiens, UniProt P08684); test: Reaction phenotyping studies; assay type: in vitro ADME
Chain of CYP3A4 (Homo sapiens, UniProt P08684) (P08684 whole entry): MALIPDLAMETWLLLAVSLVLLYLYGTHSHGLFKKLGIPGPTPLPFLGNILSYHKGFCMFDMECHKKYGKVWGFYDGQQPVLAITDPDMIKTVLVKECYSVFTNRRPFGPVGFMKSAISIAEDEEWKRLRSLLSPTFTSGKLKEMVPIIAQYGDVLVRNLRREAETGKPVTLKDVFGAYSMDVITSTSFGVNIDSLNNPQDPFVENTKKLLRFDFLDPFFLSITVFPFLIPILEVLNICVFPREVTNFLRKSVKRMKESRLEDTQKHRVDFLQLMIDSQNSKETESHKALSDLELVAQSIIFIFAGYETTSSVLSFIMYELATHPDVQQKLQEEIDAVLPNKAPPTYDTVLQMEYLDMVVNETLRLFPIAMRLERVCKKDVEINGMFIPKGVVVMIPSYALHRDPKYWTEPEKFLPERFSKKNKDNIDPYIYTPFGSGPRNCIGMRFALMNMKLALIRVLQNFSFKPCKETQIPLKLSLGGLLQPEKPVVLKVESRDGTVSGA

[6] = Unbound fraction in plasma; assay type: in vitro ADME; details: human
[7] = Clinical PK in healthy volunteer studies; assay type: in vivo, human
[8] = tested on: CYP3A4; details: cited from earlier work
[9] = tested on: CYP3A4; details: cited from earlier work; remark: listed apart in the source
[10] = oral dose, male subjects; cited from earlier work
[11] = tested on: CYP2C9; details: clinical doses; cited from earlier work
[12] = tested on: CYP2C19; details: clinical doses; cited from earlier work
[13] = tested on: breast cancer resistance protein (BCRP); details: clinical doses; cited from earlier work
[14] = patients with Friedreich's ataxia; cited from earlier work
[15] = 400 mg vatiquinone with 200 mg itraconazole
[16] = Observed, Vatiquinone + Itraconazole (5 days TID, 200 mg)
[17] = in the presence of itraconazole
[18] = 400 mg vatiquinone with 600 mg rifampicin
[19] = Observed, Vatiquinone + Rifampicin (14 days TID, 600 mg)

AUC, low‐fat meals compared with fasted [2]: 8 fold
CYP3A4 Indmax ([3]; Scaled using rifampicin data): 4.26
EC50 ([3]; human): 3700 nM
CYP3A4 induction potential ([3]; in vitro data): borderline potential inducer
CYP1A2 Indmax ([4]; In vitro study): 2.61
CYP1A2 Indmax ([4]; Scaled using omeprazole data): 1.04
EC50 ([4]; human): 1800 nM
CYP1A2 induction potential ([4]; in vitro data): borderline potential inducer
enzyme mediating vatiquinone metabolism [5]: mainly mediated by CYP3A4
fraction unbound [6]: 0.022
ka ([7]; Clinical study): 1.27 h⁻¹
tlag ([7]; Clinical study): 3.67 h
CL/F (apparent oral clearance) ([7]; healthy volunteer studies, from AUC0-inf in the absence of itraconazole): 94.3 L/h
half-life ([7]; human, in vivo, oral): ~9 h
Compound: CC(C)=CCC/C(C)=C/CC/C(C)=C/CC[C@@](C)(O)CCC1=C(C)C(=O)C(C)=C(C)C1=O [Vatiquinone, alpha‐tocotrienol quinone]
AUC ([1]; 200 mg, 200 mg TID, Day 1, patients with Friedreich's ataxia): 1030 ng·h/mL
AUC ([1]; 200 mg, 200 mg TID, Day 91): 1950 ng·h/mL
Cmax ([1]; 200 mg, 200 mg TID, Day 1): 466 ng/mL
Cmax ([1]; 200 mg, 200 mg TID, Day 91): 689 ng/mL
AUC ([1]; 400 mg, 400 mg TID, Day 1, patients with Friedreich's ataxia): 2430 ng·h/mL
AUC ([1]; 400 mg, 400 mg TID, Day 91): 3490 ng·h/mL
Cmax ([1]; 400 mg, 400 mg TID, Day 1): 1020 ng/mL
Cmax ([1]; 400 mg, 400 mg TID, Day 91): 905 ng/mL
increase in vatiquinone AUC0‐inf [8, 15]: ~2.9 fold
increase in vatiquinone Cmax [8, 15]: approximately 3.5 fold
AUC0‐inf, geometric mean [8, 16]: 11,300 h•ng/mL
Cmax, geometric mean [8, 16]: 3430 ng/mL
increase in vatiquinone AUC0‐inf [8, 17]: ~188%
increase in vatiquinone Cmax [8, 17]: approximately 245%
decrease in vatiquinone AUC0‐inf [9, 18]: ~46%
decrease in vatiquinone Cmax [9, 18]: approximately 36%
AUC0‐inf, geometric mean [9, 19]: 1830 ng·h/mL
Cmax, geometric mean [9, 19]: 619 ng/mL
mean cumulative recovery [10]: 92.9%
recovery of unchanged vatiquinone in feces [10]: 6.77 % of dose
effect of vatiquinone on CYP2C9 substrate (tolbutamide) exposure [11]: did not have a significant impact; also recorded: lack of a clinically relevant effect
effect of vatiquinone on CYP2C19 substrate (omeprazole) exposure [12]: did not have a significant impact; also recorded: lack of a clinically relevant effect
effect of vatiquinone on BCRP substrate (rosuvastatin) exposure [13]: did not have a significant impact; also recorded: lack of a clinically relevant effect
tolerability [14]: well tolerated with no dose‐limiting toxicities
